Source: paper PMC3041911 (Journal of Molecular Neuroscience, 2010)
Several values for one entry are separate records, joined by “and”; a condition that tells them apart may be missing. Identical values can stand only once. Like-named read-outs stand apart in the source and are kept apart here.

What was measured:
[1] = tested on: H4 cells overexpressing human APPK595N/M596L; assay: MTT viability assay, H4 cells; type: cell-based; details: data not shown
[2] = tested on: primary chicken telencephalic neurons; assay: MTT viability assay, primary chicken neurons; type: cell-based; details: data not shown
Procedure, shortened: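 MTT viability assay in primary E8 chicken telencephalic neurons. Neurons were plated at 3×10^5 per poly-D-lysine-coated 96-well in DMEM with 5% Nu Serum, 0.01% gentamicin and 2 mM L-glutamine, kept at 37°C, 5% CO2, and exposed to DMSO-dissolved compound over a concentration range.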

[3] = tested on: Aβ38, Aβ40 and Aβ42 formation in primary chicken telencephalic neurons; assay: Aβ secretion assay; type: cell-based; details: for Aβ38 E max / Aβ40 E max / Aβ42 E max / IC50: 24 h treatment
Procedure, shortened: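 Telencephalic neurons from E8 Lohman Brown chicken embryos, mechanically dissociated through a nylon sieve. Neurons were plated at 1.8×10^6 per poly-D-lysine-coated 24-well in DMEM (4.5 g glucose/l, 5% Nu Serum, 0.01% gentamicin, 2 mM L-glutamine). After 48 h the medium was exchanged and neurons were treated for 24 h at 37°C, 5% CO2 with DMSO-dissolved compound at a range of concentrations, vehicle constant.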

[4] = tested on: Aβ38, Aβ40 and Aβ42 formation in H4 cells overexpressing human APPK595N/M596L; assay: Aβ secretion assay; type: cell-based; details: for Aβ38 E max / Aβ40 E max / Aβ42 E max / IC50: H4 cells hAPPK595N/M596L, 24 h treatment; for Effect on Aβ species at low nanomolar (sub-inhibitory) concentrations: low nanomolar concentrations (DAPT: 10 nM); for Emax: Homo sapiens
Procedure, shortened: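 H4 human neuroglioma line stably transfected with human APP695 K595N/M596L (Swedish) under a CMV/chicken β-actin promoter. Cells were plated at 1×10^4 per 96-well in OptiMEM with 10% FBS, 1% penicillin/streptomycin, 200 μg/ml hygromycin-B and 2.5 μg/ml blasticidin-S. After 48 h the medium was exchanged and cells were dosed for 24 h at 37°C, 5% CO2 with DMSO-dissolved compound at a range of concentrations, vehicle constant.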

[5] = tested on: Aβ42 levels; details: 100 μM; ref Okochi et al. [2006]; cited from earlier work
[6] = tested on: Aβ formation in primary human neuronal cultures; details: read-out: IC50 Aβ total, ref Dovey et al. [2001]; cited from earlier work
[7] = tested on: total Aβ content in brain tissue; details: in vivo administration; ref Dovey et al. [2001]; cited from earlier work
[8] = read-out: Aβ38 IC50, primary chicken neurons
[9] = read-out: Aβ40 IC50, primary chicken neurons
[10] = read-out: Aβ42 IC50, primary chicken neurons
[11] = primary chicken neurons, 25 μM compound, 24 h, mean ± SEM
[12] = primary chicken neurons, 50 μM compound, 24 h, mean ± SEM
[13] = H4 cells, 100 μM compound, 24 h, mean ± SEM
[14] = primary chicken neurons, 10 μM compound, 24 h, mean ± SEM
[15] = H4 cells, 10 μM compound, 24 h, mean ± SEM

Molecule | IC50 [3, 8] | IC50 [3, 9] | IC50 [3, 10] | IC50 ([4]; read-out: Aβ38 IC50) | IC50 ([4]; read-out: Aβ40 IC50) | IC50 ([4]; read-out: Aβ42 IC50) | Cell viability (MTT), result in words [1] | Cell viability (MTT), result in words [2] | Concentration at which Aβ38, Aβ40 and Aβ42 levels start to decline ([3]; primary chicken neurons, 24 h) | Aβ38 E max ([3]; primary chicken neurons) | Aβ40 E max ([3]; primary chicken neurons) | Aβ42 E max ([3]; primary chicken neurons) | Effect on Aβ species at low nanomolar (sub-inhibitory) concentrations ([3]; primary chicken neurons) | Aβ38 E max [4] | Aβ40 E max [4] | Aβ42 E max [4] | Concentration at which Aβ38, Aβ40 and Aβ42 levels start to decline ([4]; H4 cells, 24 h) | Effect on Aβ species at low nanomolar (sub-inhibitory) concentrations ([4]; H4 cells) | Concentration at which toxicity starts (viability assay) [2] | Aβ42 level in percent of vehicle-treated cultures [3, 12] | also measured
COC(=O)[C@@H](NC(=O)[C@H](C)NC(=O)Cc1cc(F)cc(F)c1)c1ccccc1 [DAPM, N-(N-3,5-difluorophenacetyl)-L-alanyl-S-phenylglycine methyl ester] | 61.9 nM | 99.7 nM and 100 nM | 107 nM | 19.9 nM and 20 nM | 23.1 nM and 23 nM | 25.9 nM and 26 nM | no effect on cell viability | no effect on cell viability | 50 nM | 100% | 100% | 100% | no increase in Aβ secretion | 100% | 100% | 100% | 50 nM | increase of all three Aβ forms |  |  | 
CSc1ccc(/C=C2/C(C)=C(CC(=O)O)c3cc(F)ccc32)cc1 [Sulindac sulfide, (Z)-5-fluoro-2-methyl-1-[p-(methylthio)benzylidene]indene-3-acetic acid] |  |  |  |  |  |  |  |  |  |  |  |  |  |  |  |  |  |  | 75 µM | 25.3 ± 2.1% | Concentration at which cell toxicity starts (viability assay) ([1]; minor cell toxicity): 150 µM; Aβ38 level in percent of vehicle-treated cultures [3, 11]: approximately 149.7 ± 6.4%; Aβ42 level in percent of vehicle-treated cultures [3, 11]: 54.7 ± 6.4%; Concentration at which Aβ42 levels start to decline ([3]; primary chicken neurons, 24 h): 25 µM; Aβ42 level in percent of vehicle-treated cultures ([4]; H4 cells, 50 μM compound, 24 h, mean ± SEM): 75.0 ± 7.1%; Aβ40 production (effect in words) ([4]; H4 cells, 100 μM compound, 24 h): unaltered; Aβ42 level in percent of vehicle-treated cultures [4, 13]: 39.3 ± 2.0%; Concentration at which Aβ42 levels start to decline ([4]; H4 cells, 24 h): 50 µM; Emax ([4]; 24 h, read-out: Aβ42 E max): 100%
CCCC[C@@H](C=O)NC(=O)[C@H](CC(C)C)NC(=O)OCc1ccccc1 [Calpeptin, benzyloxycarbonylleucyl-norleucinal] |  |  |  |  |  |  | No toxicity | No toxicity |  |  |  |  |  |  |  |  |  |  |  |  | Aβ38 level in percent of vehicle-treated cultures [3, 14]: 31.1 ± 1.8%; Aβ40 level in percent of vehicle-treated cultures [3, 14]: 89.9 ± 3.8%; Aβ42 level in percent of vehicle-treated cultures [3, 14]: 259.3 ± 7.3%; Effect on Aβ levels up to 1 μM ([3]; primary chicken neurons, up to a concentration of 1 μM): no effect; Aβ38 level in percent of vehicle-treated cultures [4, 15]: 12.9 ± 2.6%; Aβ40 level in percent of vehicle-treated cultures [4, 15]: 35.5 ± 2.2%; Aβ42 level in percent of vehicle-treated cultures [4, 15]: 90.3 ± 6.0%; Effect on Aβ levels up to 1 μM ([4]; H4 cells, up to a concentration of 1 μM): did not evoke any dramatic changes; Emax ([4]; 24 h, read-out: Aβ38 E max): 100%; Emax ([4]; 24 h, read-out: Aβ40 E max): 100%
O=C(O)c1cc(Oc2ccc([N+](=O)[O-])cc2)cc(Oc2ccc([N+](=O)[O-])cc2)c1 [CW, 3,5-bis(4-nitrophenoxy)benzoic acid] |  |  |  |  |  |  | no cell toxicity |  |  |  |  |  |  |  |  |  |  |  | 150 µM | 29.9 ± 1.2% | Aβ38 level in percent of vehicle-treated cultures [3, 14]: 127.9 ± 0.9%; Aβ42 level in percent of vehicle-treated cultures [3, 14]: 63.6 ± 2.4%; Aβ38 level in percent of vehicle-treated cultures [3, 12]: 159.3 ± 8.0%; Concentration at which Aβ42 levels start to decline ([3]; primary chicken neurons, 24 h): 5 µM; Aβ40 content (effect in words) ([3]; primary chicken neurons, up to 50 μM compound): unchanged; Aβ38 level in percent of vehicle-treated cultures [4, 13]: 287.5 ± 31.2%; Aβ42 level in percent of vehicle-treated cultures [4, 13]: 16.0 ± 1.8%; Concentration at which Aβ42 levels start to decline ([4]; H4 cells, 24 h): 50 µM; Emax ([4]; 24 h, read-out: Aβ42 E max): 100%; Effect on Aβ42 levels [5]: reduce Aβ42 levels

Second part, led by results:

IC50 [3, 8] | IC50 [3, 9] | IC50 [3, 10] | IC50 ([4]; read-out: Aβ38 IC50) | IC50 ([4]; read-out: Aβ40 IC50) | IC50 ([4]; read-out: Aβ42 IC50) | Molecule | Cell viability (MTT), result in words [1] | Cell viability (MTT), result in words [2] | Concentration at which Aβ38, Aβ40 and Aβ42 levels start to decline ([3]; primary chicken neurons, 24 h) | Aβ38 E max ([3]; primary chicken neurons) | Aβ40 E max ([3]; primary chicken neurons) | Aβ42 E max ([3]; primary chicken neurons) | Effect on Aβ species at low nanomolar (sub-inhibitory) concentrations ([3]; primary chicken neurons) | Aβ38 E max [4] | Aβ40 E max [4] | Aβ42 E max [4] | Concentration at which Aβ38, Aβ40 and Aβ42 levels start to decline ([4]; H4 cells, 24 h) | Effect on Aβ species at low nanomolar (sub-inhibitory) concentrations ([4]; H4 cells) | Concentration at which toxicity starts (viability assay) [2] | Aβ42 level in percent of vehicle-treated cultures [3, 12] | also measured
71.2 nM | 92.8 nM and 93 nM | 101 nM | 50.3 nM and 50 nM | 61.4 nM and 61 nM | 63.8 nM and 64 nM | C[C@H](NC(=O)Cc1cc(F)cc(F)c1)C(=O)N[C@H](C(=O)OC(C)(C)C)c1ccccc1 [DAPT, N-[N-(3,5-difluorophenacetyl-L-alanyl)]-S-phenylglycine t-butyl ester] | not affected | not affected | 100 nM | 100% | 100% | 100% | no dramatic increase in Aβ levels | 100% | 100% | 100% | 50 nM | increased the formation of all three Aβ species |  |  | IC50 [6]: 115 nM; Concentration in brain tissue that reduced total Aβ content [7]: ≥ 200 nM
3.7 nM | 4.7 nM | 4.8 nM | 92.3 nM | 125 nM | 216 nM | β-secretase inhibitor IV | no reduction in cell viability | no reduction in cell viability | 5 nM | 91% | 76% | 70% |  | 88% | 79% | 86% |  |  |  |  | Potency of BACE-1 inhibition in primary cells relative to H4 cell line ([3]; primary chicken neurons versus H4 cells hAPPK595N/M596L): approximately tenfold more potent; Aβ42 reduction ([3]; primary chicken neurons, inhibitor concentration 25 nM): more than 50%
